System: U2OS
Experiment: Multiplex assay against U2OS
Assay type: toxicity, cell-based
Details: human
Summary of the method: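 Per cents of healthy-nucleus cells form the tubulin, mitochondrial-mass and membrane-permeability phenotype values. Live cells were stained at seeding with Hoechst33342, BioTracker Green Microtubule Cytoskeleton Dye, MitoTracker Red and Annexin V Alexa Fluor 680. After compound addition they were imaged on a CQ1 microscope at 37°C and 5% CO2, and CellPathfinder machine-learning gating split them into Hoechst high-intensity objects or normal cells, normal cells into healthy, pyknosed or fragmented nuclei, and pyknosed cells into mitotic or apoptotic.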

[1] = 12 h, 1 µM, compound concentration 1 uM, replicate 1
[2] = 12 h, 1 µM, compound concentration 1 uM, replicate 2
[3] = 12 h, 10 µM, compound concentration 10 uM, replicate 1
[4] = 12 h, 10 µM, compound concentration 10 uM, replicate 2
[5] = 24 h, 1 µM, compound concentration 1 uM, replicate 1
[6] = 24 h, 1 µM, compound concentration 1 uM, replicate 2
[7] = 24 h, 10 µM, compound concentration 10 uM, replicate 1
[8] = 24 h, 10 µM, compound concentration 10 uM, replicate 2
[9] = 48 h, 1 µM, compound concentration 1 uM, replicate 1
[10] = 48 h, 1 µM, compound concentration 1 uM, replicate 2
[11] = 48 h, 10 µM, compound concentration 10 uM, replicate 1
[12] = 48 h, 10 µM, compound concentration 10 uM, replicate 2

For `CCOc1cc(C(=O)N2CCC(N3CCN(C)CC3)CC2)ccc1Nc1ncc2c(n1)N(C1CCCC1)c1ccccc1C(=O)N2C`, the “Population Apoptotic (%)” value [1] was 73%, the “Population Fragmented Nuclei (%)” value [1] was 14% and the “Population Healthy Nuclei (%)” value [1] was 70%. The “Population Hoechst High Intensity Objects (%)” value [1] was 6%, the “Population Membrane Permeable-Phenotype (%)” value [1] was 8% and the “Population Mitochondria Different-Phenotype (%)” value [1] was 75%. For the same compound, the “Population Mitotic Cells (%)” value [1] was 26%, the “Population Normal (%)” value [1] was 93% and the “Population Pyknosed Nuclei (%)” value [1] was 15%. For the same compound, the “Population Tubulin-Different-Phenotype (%)” value [1] was 69%, the “Total Cell Count” value [1] was 153 and the “Population Apoptotic (%)” value [2] was 75%. For the same compound, the “Population Fragmented Nuclei (%)” value [2] was 6%, the “Population Healthy Nuclei (%)” value [2] was 80% and the “Population Hoechst High Intensity Objects (%)” value [2] was 10%. For the same compound, the “Population Membrane Permeable-Phenotype (%)” value [2] was 4%, the “Population Mitochondria Different-Phenotype (%)” value [2] was 76% and the “Population Mitotic Cells (%)” value [2] was 25%. The “Population Normal (%)” value [2] was 89%, the “Population Pyknosed Nuclei (%)” value [2] was 12% and the “Population Tubulin-Different-Phenotype (%)” value [2] was 48%. For the same compound, the “Total Cell Count” value [2] was 67, the “Population Apoptotic (%)” value [3] was 83% and the “Population Fragmented Nuclei (%)” value [3] was 19%. The “Population Healthy Nuclei (%)” value [3] was 48%, the “Population Hoechst High Intensity Objects (%)” value [3] was 7% and the “Population Membrane Permeable-Phenotype (%)” value [3] was 95%. For the same compound, the “Population Mitochondria Different-Phenotype (%)” value [3] was 97%, the “Population Mitotic Cells (%)” value [3] was 16% and the “Population Normal (%)” value [3] was 92%. For the same compound, the “Population Pyknosed Nuclei (%)” value [3] was 32%, the “Population Tubulin-Different-Phenotype (%)” value [3] was 100% and the “Total Cell Count” value [3] was 181. The “Population Apoptotic (%)” value [4] was 92%, the “Population Fragmented Nuclei (%)” value [4] was 21% and the “Population Healthy Nuclei (%)” value [4] was 50%. For the same compound, the “Population Hoechst High Intensity Objects (%)” value [4] was 6%, the “Population Membrane Permeable-Phenotype (%)” value [4] was 93% and the “Population Mitotic Cells (%)” value [4] was 7%. The “Population Normal (%)” value [4] was 93%, the “Population Pyknosed Nuclei (%)” value [4] was 27% and the “Total Cell Count” value [4] was 69. For the same compound, the “Population Apoptotic (%)” value [5] was 50%, the “Population Healthy Nuclei (%)” value [5] was 61% and the “Population Hoechst High Intensity Objects (%)” value [5] was 4%. The “Population Membrane Permeable-Phenotype (%)” value [5] was 2%, the “Population Mitochondria Different-Phenotype (%)” value [5] was 64% and the “Population Mitotic Cells (%)” value [5] was 50%. For the same compound, the “Population Normal (%)” value [5] was 95%, the “Population Pyknosed Nuclei (%)” value [5] was 22% and the “Population Tubulin-Different-Phenotype (%)” value [5] was 17%. For the same compound, the “Total Cell Count” value [5] was 142, the “Population Apoptotic (%)” value [6] was 22% and the “Population Fragmented Nuclei (%)” value [6] was 16%. The “Population Healthy Nuclei (%)” value [6] was 72%, the “Population Hoechst High Intensity Objects (%)” value [6] was 5% and the “Population Membrane Permeable-Phenotype (%)” value [6] was 5%. For the same compound, the “Population Mitochondria Different-Phenotype (%)” value [6] was 65%, the “Population Mitotic Cells (%)” value [6] was 77% and the “Population Normal (%)” value [6] was 94%. For the same compound, the “Population Pyknosed Nuclei (%)” value [6] was 11%, the “Population Tubulin-Different-Phenotype (%)” value [6] was 27% and the “Total Cell Count” value [6] was 71. For the same compound, the “Population Apoptotic (%)” value [7] was 92%, the “Population Fragmented Nuclei (%)” value [7] was 23% and the “Population Healthy Nuclei (%)” value [7] was 17%. The “Population Hoechst High Intensity Objects (%)” value [7] was 7%, the “Population Membrane Permeable-Phenotype (%)” value [7] was 93% and the “Population Mitochondria Different-Phenotype (%)” value [7] was 100%. For the same compound, the “Population Mitotic Cells (%)” value [7] was 7%, the “Population Normal (%)” value [7] was 92% and the “Total Cell Count” value [7] was 215. For the same compound, the “Population Apoptotic (%)” value [8] was 88%, the “Population Fragmented Nuclei (%)” value [8] was 10% and the “Population Healthy Nuclei (%)” value [8] was 30%. The “Population Hoechst High Intensity Objects (%)” value [8] was 11%, the “Population Membrane Permeable-Phenotype (%)” value [8] was 100% and the “Population Mitochondria Different-Phenotype (%)” value [8] was 96%. For the same compound, the “Population Mitotic Cells (%)” value [8] was 11%, the “Population Normal (%)” value [8] was 88% and the “Population Pyknosed Nuclei (%)” value [8] was 59%. The “Population Tubulin-Different-Phenotype (%)” value [8] was 100%, the “Total Cell Count” value [8] was 85 and the “Population Apoptotic (%)” value [9] was 53%. The “Population Fragmented Nuclei (%)” value [9] was 15%, the “Population Healthy Nuclei (%)” value [9] was 64% and the “Population Hoechst High Intensity Objects (%)” value [9] was 3%. For the same compound, the “Population Membrane Permeable-Phenotype (%)” value [9] was 1%, the “Population Mitochondria Different-Phenotype (%)” value [9] was 28% and the “Population Mitotic Cells (%)” value [9] was 46%. For the same compound, the “Population Normal (%)” value [9] was 96%, the “Population Pyknosed Nuclei (%)” value [9] was 19% and the “Population Tubulin-Different-Phenotype (%)” value [9] was 9%. For the same compound, the “Total Cell Count” value [9] was 151, the “Population Apoptotic (%)” value [10] was 42% and the “Population Fragmented Nuclei (%)” value [10] was 13%. For the same compound, the “Population Healthy Nuclei (%)” value [10] was 72%, the “Population Hoechst High Intensity Objects (%)” value [10] was 5% and the “Population Membrane Permeable-Phenotype (%)” value [10] was 12%. The “Population Mitochondria Different-Phenotype (%)” value [10] was 40%, the “Population Mitotic Cells (%)” value [10] was 57% and the “Population Normal (%)” value [10] was 94%. The “Population Pyknosed Nuclei (%)” value [10] was 14%, the “Population Tubulin-Different-Phenotype (%)” value [10] was 25% and the “Total Cell Count” value [10] was 81. The “Population Apoptotic (%)” value [11] was 93%, the “Population Fragmented Nuclei (%)” value [11] was 34% and the “Population Healthy Nuclei (%)” value [11] was 1%. For the same compound, the “Population Hoechst High Intensity Objects (%)” value [11] was 14%, the “Population Membrane Permeable-Phenotype (%)” value [11] was 100% and the “Population Mitochondria Different-Phenotype (%)” value [11] was 100%. The “Population Mitotic Cells (%)” value [11] was 6%, the “Population Normal (%)” value [11] was 85% and the “Population Pyknosed Nuclei (%)” value [11] was 63%. For the same compound, the “Population Tubulin-Different-Phenotype (%)” value [11] was 100%, the “Total Cell Count” value [11] was 281 and the “Population Apoptotic (%)” value [12] was 100%. The “Population Fragmented Nuclei (%)” value [12] was 16%, the “Population Healthy Nuclei (%)” value [12] was 20% and the “Population Hoechst High Intensity Objects (%)” value [12] was 18%. The “Population Membrane Permeable-Phenotype (%)” value [12] was 93%, the “Population Mitochondria Different-Phenotype (%)” value [12] was 86% and the “Population Mitotic Cells (%)” value [12] was 0%. For the same compound, the “Population Normal (%)” value [12] was 81%, the “Population Pyknosed Nuclei (%)” value [12] was 62% and the “Population Tubulin-Different-Phenotype (%)” value [12] was 93%. For the same compound, the “Total Cell Count” value [12] was 103.

Reference: ChEMBL document CHEMBL4689842, “EUbOPEN Chemogenomics Library wave 1” (2021)
